Assay results of several laboratories.
Technique: competition with immobilised ligand
RPS6KA2 N-terminal kinase domain: Ribosomal protein S6 kinase alpha-2, N-terminal kinase domain (RPS6KA2, Homo sapiens, UniProt Q15349)
RPS6KA2 C-terminal kinase domain: Ribosomal protein S6 kinase alpha-2, C-terminal kinase domain (RPS6KA2, Homo sapiens, UniProt Q15349)

`CCN1CCN(Cc2ccc(C(=O)Nc3ccc(C)c(Oc4ccc5c(c4)CC(=O)N5)c3)cc2C(F)(F)F)CC1` gave a remaining binding of 100% (RPS6KA2 N-terminal kinase domain; binding; 1 µM).
`O=C(c1ccc(Nc2ncc(Cl)c(-c3ccc(Cl)s3)n2)cc1)N1CCC(N2CCCC2)CC1` gave a remaining binding of 71% (RPS6KA2 C-terminal kinase domain; binding; 1 µM).
With `O=C(Nc1cccnn1)N1CCC(=Cc2cccc(Oc3ccc(C(F)(F)F)cn3)c2)CC1` the remaining binding was 100% (RPS6KA2 C-terminal kinase domain; cell-free assay; 1 µM).
The remaining binding of `c1cnn2ncc(-c3ccnc(N4CCC45COC5)n3)c2c1` is reported as 85% (RPS6KA2 C-terminal kinase domain; binding; 1 µM).
`Cc1c(NC(=O)c2cc(C(N)=O)nc3cc(F)ccc23)c(C(F)(F)F)nn1Cc1ccc(C#N)cc1` has a remaining binding of 86% (RPS6KA2 C-terminal kinase domain; cell-free assay; 1 µM).
`C=CC(=O)N1CCC(C(=O)NCC(=O)N2CCN(c3nc(-c4cnc(N)nc4C(F)F)nc(N4CCOCC4)n3)CC2)CC1` gave a remaining binding of 93% (RPS6KA2 C-terminal kinase domain; binding; 1 µM).
`O=C(NCCCN1CCOCC1)c1ccc(Nc2nccc(-c3cc4ccccc4s3)n2)cc1` has a remaining binding of 16% (RPS6KA2 C-terminal kinase domain; binding; 1 µM).
The remaining binding of `CS(=O)(=O)c1cc(C2(NC(=O)c3cncc4c3cnn4-c3ccc(F)cc3)CC2)ccn1` is reported as 88% (RPS6KA2 C-terminal kinase domain; cell-free assay; 1 µM).
`N[C@@H]1CCN(c2nccc(-c3cnn4ncccc34)n2)C1` has a remaining binding of 100% (RPS6KA2 C-terminal kinase domain; binding; 1 µM).
For `COc1cnc(Nc2cccc(S(N)(=O)=O)c2)nc1N1CCN(c2ccccc2)CC1`, the remaining binding was 84% (RPS6KA2 C-terminal kinase domain; binding; 1 µM).
With `CC1CCCN1c1nccc(-c2cnn3ncccc23)n1` (stereo not shown) the remaining binding was 100% (RPS6KA2 N-terminal kinase domain; binding; 1 µM).
`N#CC1(c2ccccn2)CCN(Cc2cc(C(=O)N3CCCC3)c(=O)n3ccccc23)CC1` gave a remaining binding of 88% (RPS6KA2 N-terminal kinase domain; cell-free assay; 1 µM).
`O=C(NCC1CCOCC1)c1n[nH]cc1NC(=O)c1c(F)cccc1F` gave a remaining binding of 100% (RPS6KA2 C-terminal kinase domain; binding; 1 µM).
`O=C(c1ccc(Nc2ncc(Cl)c(-c3cc4ccccc4s3)n2)cc1)N1CCC(N2CCCC2)CC1` gave a remaining binding of 100% (RPS6KA2 N-terminal kinase domain; binding; 1 µM).
For `C[C@@H](c1ccc(-n2cnc3c(N)ncnc32)cc1)N1CCc2nn(C)c(Cc3ccccc3)c2C1=O`, the remaining binding was 78% (RPS6KA2 C-terminal kinase domain; binding; 0.1 µM).
`CN(c1nccc(-c2cnn3ncccc23)n1)C1CC1` gave a remaining binding of 100% (RPS6KA2 C-terminal kinase domain; binding; 1 µM).
For `CNC(=O)[C@@H]1CC[C@@H](n2c(-c3ccc4cnccc4c3)nc3ccc(C(=O)NCc4cccc(C(N)=O)c4)cc32)C1`, the remaining binding was 100% (RPS6KA2 N-terminal kinase domain; binding; 1 µM).
The remaining binding of `CC(C)CC(=O)N1CCc2nc(-c3ccc(Br)cc3)nc(N(C)Cc3ccccc3)c2C1` is reported as 100% (RPS6KA2 C-terminal kinase domain; cell-free assay; 0.1 µM).
For `CN(C)c1nccc(-c2cnc3ncccn23)n1`, the remaining binding was 83% (RPS6KA2 N-terminal kinase domain; binding; 1 µM).
`O=C(NCCCN1CCOCC1)c1ccc(Nc2ncc(Cl)c(-c3ccc(Cl)s3)n2)cc1` has a remaining binding of 63% (RPS6KA2 C-terminal kinase domain; binding; 1 µM).
The remaining binding of `COc1ncc2cc3ccccc3nc2c1C#N` is reported as 94% (RPS6KA2 C-terminal kinase domain; cell-free assay; 5 µM).
The remaining binding of `Cc1cnn2ncc(-c3ccnc(N(C)C)n3)c2c1` is reported as 100% (RPS6KA2 C-terminal kinase domain; binding; 1 µM).
`C[C@@H](c1cccc(C#N)c1)n1cc(Cl)cc(C(N)=O)c1=N` has a remaining binding of 100% (RPS6KA2 C-terminal kinase domain; cell-free assay; 1 µM).
`O=C(Nc1c[nH]nc1C(=O)NC1CCNCC1)c1cc(F)cc(F)c1` gave a remaining binding of 100% (RPS6KA2 N-terminal kinase domain; binding; 1 µM).
`COc1cc(C(=O)N2CCC(N3CCN(C)CC3)CC2)ccc1Nc1ncc2c(n1)N(C)c1ccccc1C(=O)N2C` gave a remaining binding of 7.5% (RPS6KA2 C-terminal kinase domain; binding; 10 µM).
`COc1cnc(Nc2cccc(S(N)(=O)=O)c2)nc1N1CCN(c2ccccc2)C(=O)C1` has a remaining binding of 96% (RPS6KA2 N-terminal kinase domain; binding; 1 µM).
`COc1ccc2cc(OCC3(C(=O)O)CN(C(=O)c4ccc(F)cc4)C3)ccc2c1` gave a remaining binding of 100% (RPS6KA2 C-terminal kinase domain; cell-free assay; 1 µM).
With `Nc1ncc2c(n1)-c1c([nH]c3ccc(C#CC4CC4)cc13)CCCC2` the remaining binding was 92% (RPS6KA2 C-terminal kinase domain; binding; 1 µM).
For `Cc1cnc(Nc2ccc(C(=O)N3CCC(N4CCCC4)CC3)cc2)nc1-c1cc2ccccc2s1`, the remaining binding was 100% (RPS6KA2 N-terminal kinase domain; binding; 1 µM).
For `O=S(=O)(NC1CCC(c2cc(F)ccc2F)(S(=O)(=O)c2ccc(Cl)cc2)CC1)C(F)(F)F` (stereo not shown), the remaining binding was 95% (RPS6KA2 C-terminal kinase domain; cell-free assay; 1 µM).
For `c1cncc(-c2cccc(Nc3nccc(NC4CCCCC4)n3)c2)c1`, the remaining binding was 44% (RPS6KA2 N-terminal kinase domain; binding; 10 µM).
With `CN(CCCC(F)(F)F)c1nccc(-c2cnn3ncccc23)n1` the remaining binding was 86% (RPS6KA2 N-terminal kinase domain; binding; 1 µM).
`O=C(c1ccc(Nc2nccc(-c3cc4ccccc4s3)n2)cc1)N1CCC(N2CCCC2)CC1` has a remaining binding of 100% (RPS6KA2 N-terminal kinase domain; binding; 1 µM).
The remaining binding of `FC(F)(F)Oc1cccc(-c2cnc3ccc(-c4ccncc4)nn23)c1` is reported as 82% (RPS6KA2 C-terminal kinase domain; binding; 5 µM).
